Source: ChEMBL document CHEMBL4007483, “Design, synthesis and potent cytotoxic activity of novel 7-(N-[(substituted-sulfonyl)piperazinyl]-methyl)-camptothecin derivatives” (Bioorg Med Chem Lett, 2017)

What was measured:
Format in all cases: functional, cell-based
[1] = test system: A549; test: Cytotoxicity against human A549 cells after 72 hrs by sulforhodamine B assay; conditions: A549, 72 h
Summary of the method: (§1)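 Cells seeded at 3–5 × 10^3 per well in RPMI-1640 with 10% FBS containing graded sample concentrations, exposed 72 h. Attached cells fixed with cold 50% trichloroacetic acid 30 min, stained with 0.04% SRB 30 min. Bound dye solubilized in 10 mM Tris-base, absorbance read at 515 nm; IC50 from concentration series.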

[2] = test system: MDA-MB-231; test: Cytotoxicity against human MDA-MB-231 cells after 72 hrs by sulforhodamine B assay; conditions: MDA-MB-231, 72 h; summary of the method: as §1
[3] = test system: KB; test: Cytotoxicity against human KB cells after 72 hrs by sulforhodamine B assay; summary of the method: as §1
[4] = Cytotoxicity against human KBVIN cells after 72 hrs by sulforhodamine B assay; summary of the method: as §1
[5] = test system: MCF7; test: Cytotoxicity against human MCF7 cells after 72 hrs by sulforhodamine B assay; conditions: MCF7, 72 h; summary of the method: as §1

Structure (SMILES) | IC50 [1] | IC50 [2] | IC50 [3] | IC50 [4] | IC50 [5]
CC[C@@]1(O)C(=O)OCc2c1cc1n(c2=O)Cc2c-1nc1ccccc1c2CN1CCN(S(=O)(=O)c2ccc(OC)cc2)CC1 | 5.36 nM | 124 nM | 20.7 nM | 142 nM | 70.9 nM
CC[C@@]1(O)C(=O)OCc2c1cc1n(c2=O)Cc2c-1nc1ccccc1c2CN1CCN(S(=O)(=O)N(C)C)CC1 | 7.22 nM | 336 nM | 78.6 nM | 141 nM | 71.5 nM
CC[C@@]1(O)C(=O)OCc2c1cc1n(c2=O)Cc2c-1nc1ccccc1c2CN1CCN(S(=O)(=O)c2ccc(C)cc2)CC1 | 0.89 nM | 84.2 nM | 84.5 nM | 34.6 nM | 18.2 nM
CC[C@@]1(O)C(=O)OCc2c1cc1n(c2=O)Cc2c-1nc1ccccc1c2CN1CCN(S(=O)(=O)c2cccnc2)CC1 | 21.9 nM | 106 nM | 67.8 nM | 327 nM | 61 nM
CC[C@@]1(O)C(=O)OCc2c1cc1n(c2=O)Cc2c-1nc1ccccc1c2CN1CCN(S(=O)(=O)Cc2ccccc2)CC1 | 27.4 nM | 552 nM | 195 nM | 416 nM | 362 nM
CC[C@@]1(O)C(=O)OCc2c1cc1n(c2=O)Cc2c-1nc1ccccc1c2CN1CCN(S(=O)(=O)c2cc(OC)cc(OC)c2)CC1 | 1.42 nM | 6.4 nM | 2.9 nM | 1.2 nM | 34 nM
CC[C@@]1(O)C(=O)OCc2c1cc1n(c2=O)Cc2c-1nc1ccccc1c2CN1CCN(S(=O)(=O)c2ccc(C(C)C)cc2)CC1 | 4.37 nM | 122 nM | 15.9 nM | 81.4 nM | 67.6 nM
CC[C@@]1(O)C(=O)OCc2c1cc1n(c2=O)Cc2c-1nc1ccccc1c2CN1CCN(S(=O)(=O)c2ccc3ccccc3c2)CC1 | 13 nM | 113 nM | 44.2 nM | 165 nM | 81.3 nM
CC[C@@]1(O)C(=O)OCc2c1cc1n(c2=O)Cc2c-1nc1ccccc1c2CN1CCN(S(=O)(=O)c2ccc(F)cc2)CC1 | 0.5 nM | 62.8 nM | 76.3 nM | 25.7 nM | 37.6 nM
CC[C@@]1(O)C(=O)OCc2c1cc1n(c2=O)Cc2c-1nc1ccccc1c2CN1CCN(S(=O)(=O)c2ccccc2)CC1 | 0.25 nM | 46.4 nM | 2 nM | 70.4 nM | 4.9 nM
CC[C@@]1(O)C(=O)OCc2c1cc1n(c2=O)Cc2c-1nc1ccccc1c2CN1CCN(S(=O)(=O)c2cccs2)CC1 | 0.21 nM | 30.5 nM | 71.3 nM | 57.5 nM | 8 nM
CCCCS(=O)(=O)N1CCN(Cc2c3c(nc4ccccc24)-c2cc4c(c(=O)n2C3)COC(=O)[C@]4(O)CC)CC1 | 4.01 nM | 134 nM | 8.5 nM | 203 nM | 74.9 nM
CCc1ccc(S(=O)(=O)N2CCN(Cc3c4c(nc5ccccc35)-c3cc5c(c(=O)n3C4)COC(=O)[C@]5(O)CC)CC2)cc1 | 0.65 nM | 105 nM | 10.9 nM | 126 nM | 61.8 nM
CC[C@@]1(O)C(=O)OCc2c1cc1n(c2=O)Cc2c-1nc1ccccc1c2CN1CCN(S(=O)(=O)c2cc(F)cc(F)c2)CC1 | 0.7 nM | 82.6 nM | 21 nM | 266 nM | 56.3 nM
CC[C@@]1(O)C(=O)OCc2c1cc1n(c2=O)Cc2c-1nc1ccccc1c2CN1CCN(S(=O)(=O)c2ccc([N+](=O)[O-])cc2)CC1 | 29.7 nM | 350 nM | 55.5 nM | 481 nM | 96.2 nM
CC[C@@]1(O)C(=O)OCc2c1cc1n(c2=O)Cc2c-1nc1ccccc1c2CN1CCN(S(=O)(=O)c2ccc(Cl)cc2)CC1 | 6.92 nM | 75.4 nM | 96.9 nM | 20.2 nM | 34.5 nM
CC[C@@]1(O)C(=O)OCc2c1cc1n(c2=O)Cc2cc3ccccc3nc2-1 [CAMPTOTHECIN] | 8.63 nM | 307 nM | 50 nM | 15.7 nM | 87.5 nM
CCc1c2c(nc3ccc(OC(=O)N4CCC(N5CCCCC5)CC4)cc13)-c1cc3c(c(=O)n1C2)COC(=O)[C@]3(O)CC [IRINOTECAN] |  |  |  | > 20000 nM | 
CC[C@@]1(O)C(=O)OCc2c1cc1n(c2=O)Cc2cc3c(CN(C)C)c(O)ccc3nc2-1 [TOPOTECAN] |  |  |  | 287 nM | 
